Compound activity (PubChem BioAssay)
A selection: hits, their analogues and other compounds. The true share with any hit is near 3.7%.
hERG rescue – hERG (human) protection from proarrhythmic block; CHO-hERG, FluxOR thallium flux, dofetilide IC70 present; AID 1511; activation (rescue from dofetilide block), less the hit threshold, % at 10 µM; actives 0.51% (n = 310,000);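 active = activation above the mean of controls blocked by dofetilide plus 5 SD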;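 note: thallium influx through hERG after potassium depolarization seen as dye fluorescence rise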
KCNQ1 pot – potentiates or activates the human KCNQ1 potassium channel; P51787; CHO-K1 KCNQ1, thallium flux FluxOR fluorescence; hits give high values; B-score at 10 µM; actives 0.35% (n = 310,000);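 active = fluorescence ratio B-score, a plate-corrected score, at least three library SD, with initial intensity B-score within 5 SD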
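assay system = KCNQ1-transfected CHO-K1 cells | medium = assay buffer with matched DMSO | probe or stimulus = depolarizing K+/Tl+ stimulus, K2SO4 and Tl2SO4 each 12.5 mM in 5x stock | dosing = single dose | incubation = dye 90 min, compound 20 min, room temperature | detection = kinetic FluxOR fluorescence, 10 s baseline plus 110 s post-stimulus | evaluation = ratio B score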
KCNQ1 block – blocks the human KCNQ1 potassium channel. actives 1.3% (n = 310,000). AID 2642. CHO-K1 KCNQ1, FluxOR thallium flux fluorescence; hits give high values. P51787. B-score at 10 µM;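 active = compounds whose thallium flux B-score, printed positive for inhibition, exceeds three library SD while starting fluorescence stays within three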;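 note: channel opened by potassium depolarization with thallium stimulus after 20 min compound exposure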
Kir21 inh – Kir2.1 (mouse) channel inhibition. P35561. HEK293-Kir2.1, FluxOR thallium flux fluorescence; hits give low values. B-score at 10 µM. actives 0.85% (n = 310,000);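 active = fluorescence ratio B-score at or below minus 3 SD of library scores, with starting-brightness B-score within 2 SD, cut at about -4.2 in these data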;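 note: channel flux triggered by added potassium and thallium sulfate stimulus; B-score of peak minus minimum fluorescence over baseline after thallium stimulus; more negative B-score means stronger Kir2.1 block with less thallium influx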
KCNK9 block – blocks the human KCNK9 two-pore domain potassium channel; B-score at 10 µM; actives 1.2% (n = 310,000); AID 488922; Q9NPC2; HEK293 KCNK9, FluxOR thallium flux fluorescence; hits give low values;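 active = ratio B-score over 3 SD below the library mean, with starting fluorescence within 5 SD of its mean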;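 note: negative B-score means less thallium flux so channel inhibition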
Target sequence (Q9NPC2 whole entry, looked up, the tested form may be a part): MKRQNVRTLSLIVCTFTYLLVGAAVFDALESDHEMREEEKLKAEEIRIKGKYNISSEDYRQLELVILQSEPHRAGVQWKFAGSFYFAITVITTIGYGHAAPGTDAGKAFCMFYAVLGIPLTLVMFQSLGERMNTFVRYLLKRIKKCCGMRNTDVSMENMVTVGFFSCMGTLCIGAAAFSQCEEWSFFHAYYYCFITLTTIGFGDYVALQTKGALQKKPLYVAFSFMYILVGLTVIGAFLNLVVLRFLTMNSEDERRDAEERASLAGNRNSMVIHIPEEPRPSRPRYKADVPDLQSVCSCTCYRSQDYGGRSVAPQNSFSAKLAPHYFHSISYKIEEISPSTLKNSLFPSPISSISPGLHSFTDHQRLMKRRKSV
KCNK3 block – human KCNK3 channel inhibition, primary screen | actives 0.84% (n = 340,000) | O14649 | CHO-KCNK3 thallium flux, FluxOR fluorescence; hits give low values | AID 602410 | B-score at 10 µM;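 active = B-score under library mean minus 4 SD, starting fluorescence ratio at most library mean plus 5 SD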;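 note: more negative B-score means stronger inhibition of thallium flux through KCNK3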
KCNQ1 inh valid – reconfirmed blocker of the human KCNQ1 potassium channel; KCNQ1 cell line, FluxOR thallium flux fluorescence; inhibition, % at 10 µM; actives 93% (n = 1,600); shares compounds with KCNQ1 block;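 active = primary screen active, with duplicate mean exceeding buffer control mean plus 3 SD of buffer wells, cut at about 28% in these data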;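 note: 0% = buffer control ratio and 100% = XE991 inhibitor control ratio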
CHO Tl flux – KCNQ1 inhibitor counter-screen hit in parental CHO cells | fluorescence ratio (Tl flux) at 10 µM | shares compounds with KCNQ1 block | actives 21% (n = 1,600) | parental CHO-K1, FluxOR thallium flux fluorescence ratio; hits give low values; zero means no signal rise above baseline;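 active = mean of duplicate thallium-flux fluorescence ratios in parental host cells more than 5 SD below the buffer control mean, cut at about 0.38 in these data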;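 note: ratio is peak minus minimum fluorescence divided by baseline fluorescence; actives read low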
KCNQ1 APC inh – blocks human KCNQ1 current in automated patch clamp | actives 20% (n = 490) | shares compounds with KCNQ1 block | calls only at 10 µM | KCNQ1-CHO cells;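 active = KCNQ1 current drop exceeding 3 SD of negative control wells, seen in both duplicate runs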;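 note: steady state current during a 2 s step from -80 to +40 mV; negative values mean current inhibition and positive values mean potentiation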
KCNQ2 inh – selectivity of KCNQ1 inhibitors: inhibition of rat KCNQ2 channel | shares compounds with KCNQ1 block | KCNQ2 cells, FluxOR thallium flux fluorescence | inhibition, % at 10 µM | actives 71% (n = 1,600) | AID 651746;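 active = mean percent inhibition of the KCNQ2 thallium signal more than 5 SD above the buffer-only control wells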;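 note: KCNQ2 expressed in CHO cells; 0% = buffer control wells and 100% = XE-991 inhibitor control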
KCNQ1-KCNE1 inh – human KCNQ1/KCNE1 inhibition in KCNQ1 specificity screen; KCNQ1/KCNE1 cells, FluxOR thallium flux fluorescence; actives 77% (n = 1,600); shares compounds with KCNQ1 block; inhibition, % at 10 µM;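 active = mean percent inhibition of duplicate wells above the buffer-only control mean plus 3 SD of those controls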;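 note: 0% = buffer only wells and 100% = XE-991 inhibitor control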
Starred values were filed as active, the others as inactive.

Screening O=C(Nc1ccc(Br)cc1)c1cccc(S(=O)(=O)Nc2cnc3ccccc3c2)c1 returned hERG rescue -10.0, KCNQ1 pot inactive, KCNQ1 block 6*, Kir21 inh 2.43, KCNK9 block inactive, KCNK3 block inactive, KCNQ1 inh valid 139.0*, CHO Tl flux 0.435, KCNQ2 inh inactive and KCNQ1-KCNE1 inh 58.5%*.
`O=C1CSc2ccc(C(=O)Nc3cccc(S(=O)(=O)Nc4ccc(Br)cc4)c3)cc2N1` gave hERG rescue -10.0, KCNQ1 pot inactive, KCNQ1 block 10*, Kir21 inh -0.28, KCNK9 block inactive, KCNK3 block inactive, KCNQ1 inh valid 138.0*, CHO Tl flux 0.331*, KCNQ2 inh 100.7%* and KCNQ1-KCNE1 inh 188.0%*.
Screening CCCCCCCCNS(=O)(=O)CCNCc1ccco1 returned KCNK3 block inactive.
For CCCSc1nc(C)cc(C)c1S(C)(=O)=O the results were hERG rescue -4.0, KCNQ1 pot inactive, KCNQ1 block inactive, Kir21 inh 1.32, KCNK9 block inactive and KCNK3 block inactive.
CCCCOc1ccc(Cc2c(Cl)nc(SC)nc2N2CCOCC2)cc1 was read as hERG rescue -20.7, KCNQ1 pot inactive, KCNQ1 block 7*, Kir21 inh -1.27, KCNK9 block inactive, KCNK3 block inactive, KCNQ1 inh valid 63.0*, CHO Tl flux 0.391, KCNQ2 inh 102.0%* and KCNQ1-KCNE1 inh 68.0%*.
O=S(=O)(Nc1c(O)ccc2ccccc12)c1cccc2ccccc12 was read as hERG rescue -19.9, KCNQ1 pot inactive, KCNQ1 block 11*, Kir21 inh 2.09, KCNK9 block inactive, KCNK3 block inactive, KCNQ1 inh valid 32.5*, CHO Tl flux 0.472, KCNQ2 inh inactive and KCNQ1-KCNE1 inh 90.5%*.
For Cc1ccc(CNC(=O)C2CCCN2S(=O)(=O)c2ccc(Cl)cc2)cc1 (stereo not given) the results were hERG rescue -11.8, KCNQ1 pot inactive, KCNQ1 block inactive, Kir21 inh 2.19, KCNK9 block inactive and KCNK3 block inactive.
Screening CC1(C)CC(=O)C2=C(C1)Nc1ccccc1NC2 returned hERG rescue -2.8, KCNQ1 pot inactive, KCNQ1 block 7*, Kir21 inh -0.71, KCNK9 block inactive, KCNK3 block inactive, KCNQ1 inh valid 0.0, CHO Tl flux 0.498, KCNQ2 inh inactive and KCNQ1-KCNE1 inh inactive.
COc1cc(OC)cc(-c2c(-c3ccc(F)cc3)c3cc(-c4cnc(OC)nc4)ccc3n2C)c1 was read as KCNK3 block inactive.
CC(=O)N(c1cc(C)ccc1C)c1ccccc1[N+](=O)[O-] was read as KCNK3 block inactive.
Cc1ccc(C)c(NC(=S)NCCSc2ccc(Cl)cc2)c1 was read as hERG rescue -11.3, KCNQ1 pot inactive, KCNQ1 block 8*, Kir21 inh -1.93, KCNK9 block inactive, KCNK3 block inactive, KCNQ1 inh valid 121.5*, CHO Tl flux 0.428, KCNQ1 APC inh inactive, KCNQ2 inh 90.0%* and KCNQ1-KCNE1 inh 121.5%*.
Screening CC1CCN(CC(O)COCCC23CC4CC(CC(C4)C2)C3)CC1 (stereo not given) returned hERG rescue -8.7, KCNQ1 pot inactive, KCNQ1 block 7*, Kir21 inh -1.64, KCNK9 block inactive, KCNK3 block inactive, KCNQ1 inh valid 72.5*, CHO Tl flux 0.376*, KCNQ2 inh 79.0%* and KCNQ1-KCNE1 inh 76.5%*.
Screening CC(C)(C)NC(=O)c1cccc2c1OC(C)(C)C2 returned hERG rescue -9.2, KCNQ1 pot inactive, KCNQ1 block inactive, Kir21 inh -0.18, KCNK9 block inactive and KCNK3 block inactive.
`NC(=O)c1ncn([C@@H]2O[C@H](CNCc3cc(Cl)ccc3OCc3ccc(Cl)cc3)[C@@H](O)[C@H]2O)n1` gave KCNK3 block inactive.
`CSc1nc(Cl)c(Cc2ccc(OCC(C)C)cc2)c(N2CCOCC2)n1` gave hERG rescue -7.8, KCNQ1 pot inactive, KCNQ1 block 8*, Kir21 inh -1.65, KCNK9 block inactive, KCNK3 block inactive, KCNQ1 inh valid 110.5*, CHO Tl flux 0.4, KCNQ1 APC inh inactive, KCNQ2 inh 103.0%* and KCNQ1-KCNE1 inh 136.0%*.
Screening Cn1nc(C(C)(C)C)cc1NC(=O)Nc1ccc(Cl)cc1 returned hERG rescue -17.1, KCNQ1 pot inactive, KCNQ1 block 7*, Kir21 inh 1.93, KCNK9 block inactive, KCNK3 block inactive, KCNQ1 inh valid 83.0*, CHO Tl flux 0.462, KCNQ2 inh inactive and KCNQ1-KCNE1 inh inactive.
`CCOc1ccc2[nH]c(=O)c(CN(Cc3ccco3)Cc3nnnn3Cc3ccccc3)cc2c1` gave hERG rescue -16.9, KCNQ1 pot inactive, KCNQ1 block inactive, Kir21 inh 0.22, KCNK9 block inactive and KCNK3 block inactive.
`O=C(COC(=O)c1ccc[n+]([O-])c1)Nc1cc([N+](=O)[O-])ccc1Cl` gave KCNK3 block inactive.
`Oc1cccc(NC(=S)Nc2ccc(SC(F)F)cc2)c1` gave hERG rescue -12.9, KCNQ1 pot inactive, KCNQ1 block 10*, Kir21 inh -0.11, KCNK9 block inactive, KCNK3 block inactive, KCNQ1 inh valid 68.0*, CHO Tl flux 0.529, KCNQ2 inh inactive and KCNQ1-KCNE1 inh 90.0%*.
